# Experimental data from different studies.
# CTSS: Cathepsin S (CTSS, Homo sapiens, UniProt P25774)
# MAOA: Amine oxidase [flavin-containing] A (MAOA, Homo sapiens, UniProt P21397)
# ahcY: ahcY (Saccharolobus solfataricus, UniProt P50252)
SMILES,target,effect on,action,method,quantity,result
Cc1ccc(F)c(CNS(=O)(=O)c2cccc3cccnc23)c1,"Amine oxidase [flavin-containing] B (Maob, Mus musculus, UniProt Q8BW75)",enzyme activity,inhibitor,fluorescence,IC50,1.81 µM
CC(C)C[C@H](NC(=O)[C@H]1O[C@@H]1C(=O)O)C(=O)NCCCCN=C(N)N,CTSS,enzyme activity,inhibitor,,IC50,0.00073 µM
CNC(=O)c1ccc(-c2cnn3ccc(C(=O)N(C)c4ccc(Cl)c(C(=O)OC)c4)cc23)cc1,MAOA,cell-free assay,,,IC50,> 30 µM
C#CCN(C)CCCCCCCOc1cccc(CN(C)c2c3c(nc4ccccc24)CCCC3)c1,MAOA,enzyme activity,inhibitor,fluorescence,IC50,7.68 µM
CN(C)c1cccc2c(S(=O)(=O)NCCCCCCCCCCC(=O)O)cccc12,"Fatty acid-binding protein, liver (FABP1, Homo sapiens, UniProt P07148)",binding,,fluorescence,Kd,200 nM
CC[C@H](C)[C@H](NC(=O)[C@H](Cc1ccc(O)cc1)NC(=O)[C@@H](NC(=O)[C@H](CCCNC(=N)N)NC(=O)[C@@H](N)CC(=O)O)C(C)C)C(=O)N[C@@H](Cc1cnc[nH]1)C(=O)N1CCC[C@H]1C(=O)N[C@@H](Cc1ccccc1)C(=O)O,"Angiotensin-converting enzyme 2 (ACE2, Homo sapiens, UniProt Q9BYF1)",enzyme activity,inhibitor,fluorescence,IC50,4.9 µM
Cn1nccc1[C@]1(CNC(=O)c2ccc(F)c(F)c2-c2ccc(C(F)(F)F)cc2)NC(=O)NC1=O,CTSS,enzyme activity,inhibitor,,IC50,> 100 µM
CNC(=O)c1ccc(-c2cnn3ccc(C(=O)N(C)c4ccc(Cl)c(C(=O)O)c4)cc23)cc1,"Alpha-1A adrenergic receptor (ADRA1A, Homo sapiens, UniProt P35348)",cell-free assay,,,IC50,> 30 µM
C#CCN(C)CCCCCCCCOCc1ccc(CN(C)c2c3c(nc4ccccc24)CCCC3)cc1,MAOA,enzyme activity,inhibitor,fluorescence,IC50,8.29 µM
O=C(O)[C@@H]1CS[C@H]2CS[C@H](CCS)N21,"sfhI (Serratia fonticola, UniProt Q9RMI1)",enzyme activity,inhibitor,,IC50,> 1000 µM
CC(=O)N(CC#Cc1cccc(C(N)=O)c1)C[C@H]1C[C@@H](n2ccc3c(Cl)ncnc32)[C@H](O)[C@@H]1O,ahcY,enzyme activity,inhibitor,,IC50,> 333 µM
C#CCN(C)CCCCCOCc1ccc(CN(C)c2c3c(nc4ccc(C)cc24)CCCC3)cc1,MAOA,enzyme activity,inhibitor,fluorescence,IC50,0.53 µM
NC(=O)c1cccc(C#CCN(CC[C@H](N)C(=O)O)C[C@H]2O[C@@H](n3cnc4c(N)ncnc43)[C@H](O)[C@@H]2O)c1,ahcY,enzyme activity,inhibitor,,IC50,8.5 µM
C#CCN(C)CCCCCCOc1cccc(CN(C)c2c3c(nc4ccc(F)cc24)CCCC3)c1,MAOA,enzyme activity,inhibitor,fluorescence,IC50,50.7 µM
